Assay results published in ChEMBL document CHEMBL1140564, “Macrocyclic ureas as potent and selective Chk1 inhibitors: an improved synthesis, kinome profiling, structure-activity relationships, and preliminary pharmacokinetics” (Bioorg Med Chem Lett, 2007).
The source made the active and inactive calls. The rule behind the calls is not given here.

What was measured:
[1] = target: T1, Serine/threonine-protein kinase Chk1 (Homo sapiens, UniProt O14757); assay: Inhibition of Chk1
T1 sequence (O14757 whole entry): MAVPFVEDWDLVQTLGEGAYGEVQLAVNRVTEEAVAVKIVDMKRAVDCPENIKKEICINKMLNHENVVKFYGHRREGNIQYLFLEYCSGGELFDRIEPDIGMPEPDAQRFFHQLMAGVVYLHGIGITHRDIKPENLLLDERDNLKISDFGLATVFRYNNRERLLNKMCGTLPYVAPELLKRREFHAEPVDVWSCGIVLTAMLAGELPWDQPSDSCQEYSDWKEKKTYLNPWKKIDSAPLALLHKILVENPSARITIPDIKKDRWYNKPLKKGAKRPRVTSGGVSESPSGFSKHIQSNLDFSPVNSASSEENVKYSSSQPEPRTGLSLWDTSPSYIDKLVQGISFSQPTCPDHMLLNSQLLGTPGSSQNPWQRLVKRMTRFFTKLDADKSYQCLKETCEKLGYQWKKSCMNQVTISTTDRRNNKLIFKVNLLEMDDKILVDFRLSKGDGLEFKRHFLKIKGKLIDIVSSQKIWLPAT

[2] = test system: NCI-H1299; assay: Inhibition of doxorubicin-induced cell cycle arrest in H1299 cells at G2/M phase by FACS assay; type: functional, cell-based; settings: Homo sapiens
Outline: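 H1299 cells treated with 500 nM doxorubicin to induce G2/M arrest, with or without inhibitor at various concentrations, up to 10 μM. Cells stained with propidium iodide and DNA content analysed by FACS. EC50 for abrogation of the Dox-induced G2/M checkpoint.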

[3] = Cell cycle arrest in H1299 cells by accumulation at G2/M phase by FACS assay; type: functional, cell-based; settings: Homo sapiens, NCI-H1299
[4] = test system: HeLa; assay: Cytotoxicity against HeLa cells by MTS assay; type: functional, cell-based; settings: Homo sapiens
[5] = AUC in mouse plasma at 10 mg/kg; type: ADME, organism-based; set-up: dose 10 mg/kg
Outline: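 CD-1 mice received a single intraperitoneal dose of 10 mg/kg. Plasma drug levels were followed over time, and exposure was expressed as AUC in µmol h/L.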

| Compound | IC50 [1] | Activity [2] | Activity [3] | EC50 [4] | EC50 [2] | EC50 [3] | AUC [5] |
| --- | --- | --- | --- | --- | --- | --- | --- |
| N#Cc1ncc2nc1OCCCCOc1cc(P(=O)(O)O)c(Cl)cc1NC(=O)N2 | 8 nM | inactive | inactive | 17400 nM | – | – | – |
| N#Cc1ncc2nc1OCCCCOc1cc(OCCCN3CCOCC3)c(Cl)cc1NC(=O)N2 | 1 nM | – | – | 5000 nM | > 10000 nM | > 10000 nM | – |
| CNc1cc2c(cc1Cl)NC(=O)Nc1cnc(C#N)c(n1)OC/C=C\CO2 | 2 nM | – | – | > 59300 nM | > 10000 nM | > 10000 nM | – |
| CN(C)c1cc2c(cc1Cl)NC(=O)Nc1cnc(C#N)c(n1)OC/C=C\CO2 | 2 nM | – | – | 18700 nM | 1700 nM | > 10000 nM | – |
| N#Cc1ncc2nc1OCCCCOc1cc(O)c(Cl)cc1NC(=O)N2 | 0.3 nM | inactive | inactive | > 59300 nM | – | – | – |
| N#Cc1ncc2nc1OC/C=C\COc1cc(OCCN3CCOCC3)c(Cl)cc1NC(=O)N2 | 1 nM | – | – | 14100 nM | > 10000 nM | > 10000 nM | – |
| N#Cc1ncc2nc1OCCCCOc1cc(NC(=O)c3ccncc3)c(Cl)cc1NC(=O)N2 | 4 nM | inactive | inactive | 24300 nM | – | – | – |
| CN(C)c1cc2c(cc1Cl)NC(=O)Nc1cnc(C#N)c(n1)OCCCCO2 | 2 nM | – | – | 54500 nM | 540 nM | > 10000 nM | – |
| N#Cc1ncc2nc1OCCCCOc1cc(NC(=O)c3ccnc(Cl)c3)c(Cl)cc1NC(=O)N2 | 4 nM | inactive | inactive | > 59300 nM | – | – | – |
| CNc1cc2c(cc1Cl)NC(=O)Nc1cnc(C#N)c(n1)OCCCCO2 | 2 nM | – | – | > 59300 nM | > 10000 nM | > 10000 nM | – |
| N#Cc1ncc2nc1OCCCCCOc1ccc(Cl)cc1NC(=O)N2 | – | – | – | – | – | – | 1.5 µM·h |
| N#Cc1ncc2nc1OC/C=C\COc1cc(OC(=O)N3CCC(N4CCCCC4)CC3)c(Cl)cc1NC(=O)N2 | 1 nM | – | – | 1200 nM | > 10000 nM | > 10000 nM | – |
| N#Cc1ncc2nc1OCCCCOc1cc(OC(=O)N3CCC(N4CCCCC4)CC3)c(Cl)cc1NC(=O)N2 | 1 nM | – | – | 2800 nM | > 10000 nM | > 10000 nM | – |
| N#Cc1ncc2nc1OCCCCOc1cc(N3CCOC3=O)c(Cl)cc1NC(=O)N2 | 6 nM | inactive | inactive | > 59300 nM | – | – | – |
| N#Cc1ncc2nc1OC/C=C\COc1cc(NCCO)c(Cl)cc1NC(=O)N2 | 2 nM | – | – | > 59300 nM | 1300 nM | > 10000 nM | – |
| C[C@H](N)C(=O)Nc1cc2c(cc1Cl)NC(=O)Nc1cnc(C#N)c(n1)OC/C=C\CO2 | 3 nM | – | – | > 59300 nM | 90 nM | > 10000 nM | – |
| N#Cc1ncc2nc1OC/C=C\COc1cc(O)c(Cl)cc1NC(=O)N2 | 0.3 nM | – | – | 45700 nM | 700 nM | > 10000 nM | – |
| CCN(CC)c1cc2c(cc1Cl)NC(=O)Nc1cnc(C#N)c(n1)OCCCCO2 | 23 nM | – | – | > 59300 nM | > 10000 nM | > 10000 nM | – |

| Compound | IC50 [1] | Activity [2] | Activity [3] | EC50 [4] | EC50 [2] | EC50 [3] | AUC [5] |
| --- | --- | --- | --- | --- | --- | --- | --- |
| N#Cc1ncc2nc1OC/C=C\COc1cc(NCc3cncs3)c(Cl)cc1NC(=O)N2 | 4 nM | – | – | 13600 nM | 200 nM | > 10000 nM | – |
| N#Cc1ncc2nc1OCCCCOc1cc(OCCCO)c(Cl)cc1NC(=O)N2 | 1 nM | – | – | > 59300 nM | 2500 nM | > 10000 nM | – |
| COCCCOc1cc2c(cc1Cl)NC(=O)Nc1cnc(C#N)c(n1)OCCCCO2 | 3 nM | inactive | inactive | 13900 nM | – | – | – |
| N#Cc1ncc2nc1OC/C=C\COc1cc(NC(=O)OCCN3CCOCC3)c(Cl)cc1NC(=O)N2 | 3 nM | – | – | > 59300 nM | > 10000 nM | > 10000 nM | – |
| N#Cc1ncc2nc1OC/C=C\COc1cc(N(CCO)CCO)c(Cl)cc1NC(=O)N2 | 1 nM | inactive | inactive | 34100 nM | – | – | – |
| N#Cc1ncc2nc1OCCCCOc1ccc(Cl)cc1NC(=O)N2 | – | – | – | 57600 nM | 1300 nM | > 10000 nM | 3.8 µM·h |
| CCNc1cc2c(cc1Cl)NC(=O)Nc1cnc(C#N)c(n1)OCCCCO2 | 3 nM | inactive | inactive | > 59300 nM | – | – | – |
| N#Cc1ncc2nc1OC/C=C\COc1cc(N3CCOC3=O)c(Cl)cc1NC(=O)N2 | 10 nM | inactive | inactive | > 59300 nM | – | – | – |
| N#Cc1ncc2nc1OCCCCOc1cc(N)c(Cl)cc1NC(=O)N2 | 1 nM | – | – | 3400 nM | < 30 nM | 2600 nM | – |
| N#Cc1ncc2nc1OC/C=C\COc1cc(NC(=O)c3ccnc(Cl)c3)c(Cl)cc1NC(=O)N2 | 6 nM | – | – | 5400 nM | > 10000 nM | > 10000 nM | – |
| N#Cc1ncc2nc1OC/C=C\COc1cc(N)c(Cl)cc1NC(=O)N2 | 0.3 nM | – | – | > 59300 nM | < 30 nM | > 10000 nM | – |
| N#Cc1ncc2nc1OCCCCOc1cc(OCCO)c(Cl)cc1NC(=O)N2 | 8 nM | – | – | > 59300 nM | 3200 nM | > 10000 nM | – |
| N#Cc1ncc2nc1OC/C=C\COc1cc(OCCCN3CCOCC3)c(Cl)cc1NC(=O)N2 | 0.3 nM | – | – | 1900 nM | > 10000 nM | > 10000 nM | – |
| N#Cc1ncc2nc1OC/C=C\COc1cc(OCCCO)c(Cl)cc1NC(=O)N2 | 2 nM | inactive | inactive | > 59300 nM | – | – | – |
| N#Cc1ncc2nc1OCCCCOc1cc(NC(=O)OCCN3CCOCC3)c(Cl)cc1NC(=O)N2 | 3 nM | – | – | > 59300 nM | > 10000 nM | > 10000 nM | – |
| N#Cc1ncc2nc1OC/C=C\COc1cc(NC(=O)c3ccncc3)c(Cl)cc1NC(=O)N2 | 6 nM | – | – | > 59300 nM | > 10000 nM | > 10000 nM | – |
| N#Cc1ncc2nc1OC/C=C\COc1cc(OCCO)c(Cl)cc1NC(=O)N2 | 1 nM | – | – | > 59300 nM | 1900 nM | > 10000 nM | – |
